In ChEMBL document CHEMBL1155640, “Guaiane dimers and germacranolide from Artemisia caruifolia” (J Nat Prod, 2000):
The source made the active and inactive calls. The rule behind the calls is not given here.

Columns and labels:
[1] = biological target: Protease (Human immunodeficiency virus 1) (UniProt Q9YQ12); assay: Inhibition of HIV1 protease at 100 ug/mL
How it was run: (§1)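 Commercial HIV protease assay kit, with inhibition calculated by a previously reported method. Compounds were screened at 100 µg/mL. IC50 was taken from concentration-dependent inhibition. Acetyl pepstatin served as positive control.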

Protease = Protease (Human immunodeficiency virus 1, UniProt Q9YQ12); assay: Inhibition of HIV1 protease; how it was run: as §1
[2] = system: Human immunodeficiency virus 1; assay: Antiviral activity against HIV1 in human MT4 cells assessed as inhibition of viral-induced cytopathic effect at 500 ug/mL; format: functional, organism-based
[3] = system: Human immunodeficiency virus 1; assay: Antiviral activity against HIV1 in human MT4 cells assessed as inhibition of viral-induced cytopathic effect at 250 ug/mL; format: functional, organism-based

Chain of Protease (Human immunodeficiency virus 1) (Q9YQ12 as listed by the source): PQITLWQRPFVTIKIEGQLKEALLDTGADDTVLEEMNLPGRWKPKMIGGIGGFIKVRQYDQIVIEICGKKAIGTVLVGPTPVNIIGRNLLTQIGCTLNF
Chain of Protease (Q9YQ12 whole entry): as the sequence (Q9YQ12 as listed by the source) above

SMILES	inhibition [1]	further results
CC1=C2[C@H]3OC(=O)[C@@H](C)[C@@H]3CC[C@](C)(O)[C@@H]2[C@H]2[C@H]3C[C@]4(C)O[C@@]5(C)CC[C@H]6[C@H](C)C(=O)O[C@@H]6[C@@]4([C@@H]35)[C@@H]12	22%	
CC1=C2[C@H]3OC(=O)[C@H](C)[C@@H]3CC[C@@](C)(O)[C@@H]2[C@H]2[C@H]3C[C@]4(C)O[C@@]5(C)CC[C@H]6[C@H](C)C(=O)O[C@@H]6[C@@]4([C@@H]35)[C@@H]12	22%	
C[C@@H]1C(=O)O[C@@H]2C3=C([C@H]4C(=O)[C@]3(C)[C@@H]3[C@H](O)C5=C([C@H]6OC(=O)[C@@H](C)[C@@H]6CC[C@]5(C)O)[C@@]43C)[C@@](C)(O)CC[C@@H]12	22%	
C/C1=C/[C@H]2OC(=O)[C@H](C)[C@H]2CC[C@]2(C)O[C@H]1C[C@H]2O	22%	

Now from value to compound, other results behind:

inhibition [1]	SMILES	further results
22%	CC1=C2[C@H]3OC(=O)[C@@H](C)[C@@H]3CC[C@](C)(O)[C@@H]2[C@H]2[C@H]3C(=O)[C@H](C)[C@]4([C@@H]3[C@@](C)(O)CC[C@H]3[C@H](C)C(=O)O[C@@H]34)[C@@H]12 [CARUIFOLIN B]	IC50 (Protease): 293 µM; Activity [2]: Active
22%	CC1=C2[C@H]3OC(=O)[C@@H](C)[C@@H]3CC[C@](C)(O)[C@@H]2[C@H]2[C@@H]3[C@@H]4[C@]5([C@H]6OC(=O)[C@@H](C)[C@@H]6CC[C@]4(C)O[C@@]5(C)[C@H]3O)[C@@H]12	
22%	CC1=C[C@H]2[C@H]3[C@H](C(C)=C4[C@H]5OC(=O)[C@@H](C)[C@@H]5CC[C@](C)(O)[C@@H]43)[C@@]13[C@@H]2[C@@](C)(O)CC[C@H]1[C@H](C)C(=O)O[C@@H]13	Activity [3]: Active
22%	C=C1[C@@H](O)[C@@H]2[C@H]3[C@H](C(C)=C4[C@H]5OC(=O)[C@@H](C)[C@@H]5CC[C@](C)(O)[C@@H]43)[C@@]13[C@@H]2[C@@](C)(O)CC[C@H]1[C@H](C)C(=O)O[C@@H]13	
